A short description of experiment [1]: Inhibition of atypical PKCzeta in bovine retinal endothelial cells assessed as TNFalpha/VEGF-induced endothelial permeability preincubated for 30 mins followed by TNFalpha induction for 1 hr and VEGF induction for 30 mins measured every 30 mins for 4 hrs by Transwell assay. The format is cell-based. The settings on record: Bos taurus, Endothelial cell. In a few lines:
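Retinal endothelial monolayers were given a 5-point compound dose-response, then VEGF/TNF was added for 1.5 h. Flux of 70kDa RITC-dextran across the monolayer was the read-out. Data are the mean of at least n≥8, repeated in independent experiments. EC50 was derived from a variable-slope dose-response fit.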

Experiment [2] has as its target T1, Protein kinase C zeta type (Homo sapiens, UniProt Q05513).
T1 sequence (Q05513 whole entry): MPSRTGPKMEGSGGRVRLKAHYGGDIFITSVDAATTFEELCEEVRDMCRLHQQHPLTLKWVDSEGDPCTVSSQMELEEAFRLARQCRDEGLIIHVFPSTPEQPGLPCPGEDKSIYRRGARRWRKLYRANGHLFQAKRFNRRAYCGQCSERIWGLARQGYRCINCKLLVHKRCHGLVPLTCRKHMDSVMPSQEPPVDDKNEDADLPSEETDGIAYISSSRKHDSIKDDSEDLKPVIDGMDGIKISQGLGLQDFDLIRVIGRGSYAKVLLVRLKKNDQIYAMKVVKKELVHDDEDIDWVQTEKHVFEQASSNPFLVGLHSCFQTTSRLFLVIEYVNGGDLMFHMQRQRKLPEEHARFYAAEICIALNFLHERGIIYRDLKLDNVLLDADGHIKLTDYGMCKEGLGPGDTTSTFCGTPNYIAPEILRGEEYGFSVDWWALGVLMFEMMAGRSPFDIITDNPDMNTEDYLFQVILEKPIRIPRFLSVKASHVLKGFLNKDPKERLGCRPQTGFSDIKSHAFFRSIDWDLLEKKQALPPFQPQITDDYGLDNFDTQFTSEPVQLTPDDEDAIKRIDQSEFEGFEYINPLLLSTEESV
The experiment is described as follows: Inhibition of atypical PKCzeta in HEK293 cells assessed as TNF-induced NFkappaB activation incubated for 3 hrs prior to TNF induction measured after 5 hrs by bright-glo luciferase reporter gene assay. The format is cell-based.

The target in experiment [3] is Voltage-gated inwardly rectifying potassium channel KCNH2 (Homo sapiens, UniProt Q12809). In words: Inhibition of human ERG.
Experiment [4] has as its target T1, Protein kinase C zeta type. In words: Inhibition of atypical PKCzeta (unknown origin) using CREBtide as substrate incubated for 1 hr measured every 2.5 mins by ADP Quest assay.
Experiment [5] deals with T2, Protein kinase C iota type (Homo sapiens, UniProt P41743).
T2 sequence (P41743 whole entry): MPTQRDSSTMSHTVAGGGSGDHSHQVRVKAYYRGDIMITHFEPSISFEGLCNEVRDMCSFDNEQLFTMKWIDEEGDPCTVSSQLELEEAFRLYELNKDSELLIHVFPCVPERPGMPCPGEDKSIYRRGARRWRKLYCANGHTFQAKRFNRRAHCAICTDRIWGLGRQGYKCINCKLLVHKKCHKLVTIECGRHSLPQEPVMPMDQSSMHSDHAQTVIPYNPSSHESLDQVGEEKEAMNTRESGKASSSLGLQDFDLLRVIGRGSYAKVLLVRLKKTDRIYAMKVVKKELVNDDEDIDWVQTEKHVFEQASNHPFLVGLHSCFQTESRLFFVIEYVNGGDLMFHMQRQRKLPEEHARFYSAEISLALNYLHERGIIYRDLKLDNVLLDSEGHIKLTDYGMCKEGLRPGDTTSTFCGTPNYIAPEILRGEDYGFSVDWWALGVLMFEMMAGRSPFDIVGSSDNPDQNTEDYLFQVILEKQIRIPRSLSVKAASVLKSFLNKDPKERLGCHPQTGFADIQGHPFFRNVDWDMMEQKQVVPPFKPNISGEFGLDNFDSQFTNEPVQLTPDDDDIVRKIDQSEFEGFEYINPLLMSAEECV
In words: Inhibition of atypical PKCiota (unknown origin) using CREBtide as substrate incubated for 1 hr measured every 2.5 mins by ADP Quest assay.

Voltage-gated inwardly rectifying potassium channel KCNH2, sequence (Q12809 whole entry): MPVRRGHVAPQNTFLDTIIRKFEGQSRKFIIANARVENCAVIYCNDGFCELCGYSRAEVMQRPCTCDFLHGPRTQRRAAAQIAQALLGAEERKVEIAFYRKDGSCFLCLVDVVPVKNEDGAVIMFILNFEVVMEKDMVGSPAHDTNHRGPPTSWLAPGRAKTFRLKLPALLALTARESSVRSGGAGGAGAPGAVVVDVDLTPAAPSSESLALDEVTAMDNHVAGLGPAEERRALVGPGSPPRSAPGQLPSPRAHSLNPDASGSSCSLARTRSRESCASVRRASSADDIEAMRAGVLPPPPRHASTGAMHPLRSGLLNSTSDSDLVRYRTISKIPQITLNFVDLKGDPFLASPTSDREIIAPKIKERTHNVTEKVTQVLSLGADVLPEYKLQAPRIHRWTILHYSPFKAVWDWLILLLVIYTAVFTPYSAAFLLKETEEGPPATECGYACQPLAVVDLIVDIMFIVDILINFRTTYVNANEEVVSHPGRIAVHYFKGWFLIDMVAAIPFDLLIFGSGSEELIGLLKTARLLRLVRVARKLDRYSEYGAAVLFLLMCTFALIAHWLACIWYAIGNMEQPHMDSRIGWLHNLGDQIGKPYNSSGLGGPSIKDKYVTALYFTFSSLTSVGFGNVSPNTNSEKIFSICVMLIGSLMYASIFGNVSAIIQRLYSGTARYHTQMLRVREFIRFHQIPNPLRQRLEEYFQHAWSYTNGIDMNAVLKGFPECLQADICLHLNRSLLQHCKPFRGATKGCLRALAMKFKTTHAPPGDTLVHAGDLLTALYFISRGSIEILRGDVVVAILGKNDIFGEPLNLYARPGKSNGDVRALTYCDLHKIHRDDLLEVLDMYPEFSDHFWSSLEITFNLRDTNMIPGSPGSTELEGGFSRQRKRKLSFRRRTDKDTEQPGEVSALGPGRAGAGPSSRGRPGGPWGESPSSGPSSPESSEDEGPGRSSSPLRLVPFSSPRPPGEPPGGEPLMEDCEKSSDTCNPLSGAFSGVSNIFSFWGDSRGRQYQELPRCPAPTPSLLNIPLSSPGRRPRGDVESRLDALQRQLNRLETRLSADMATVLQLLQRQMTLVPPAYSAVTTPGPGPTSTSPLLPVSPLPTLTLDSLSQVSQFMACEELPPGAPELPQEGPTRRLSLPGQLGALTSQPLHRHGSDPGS

Turning to `O=C(c1ccc(Nc2nccc(-c3cc4ccccc4s3)n2)cc1)N1CCC(N2CCCC2)CC1`, the 50% effective concentration (EC50) in experiment [1] was determined as 1 nM; in experiment [2], 3 nM.
In experiment [3], `COc1ccc(-c2csc(N)c2C(=O)OC(C)C)cc1OC` yielded a half-inhibitory concentration (IC50) of more than 10000 nM.
For the compound `COc1ccc(-c2csc(N)c2C(=O)OCc2ccccc2)cc1OC`, the EC50 in experiment [2] was found to be 2 nM. In experiment [4], this compound yielded a concentration for half-maximal inhibition (IC50) of 6000 nM.
As to `COc1cccc(COC(=O)c2c(-c3ccc(OC)c(OC)c3)csc2N)c1`, the values for the IC50 in experiment [3] and in experiment [5] were 1000 nM and 900 nM, respectively. The EC50 in experiment [1] was more than 100 nM; in experiment [2] it was 1 nM.
As for `CCOC(=O)c1c(-c2ccc(N)cc2)csc1N`, the EC50 in experiment [1] turned out to be 270 nM; in experiment [2], 1 nM. The same compound displayed an IC50 in experiment [4] of 2000 nM.
`CCOC(=O)c1c(-c2ccc(N(C)C)cc2)csc1N`: the values for the IC50 in experiment [3] and in experiment [5] were more than 10000 nM and 900 nM, respectively. Besides, in experiment [1], the EC50 was 280 nM.
On to `CCOC(=O)c1c(-c2ccc3c(c2)OCO3)csc1N`, for which the EC50 in experiment [1] came to 20 nM; in experiment [2], 2 nM. Moreover, the IC50 in experiment [4] and in experiment [5] was 2000 nM in each case.
Take `CCOC(=O)c1c(-c2ccc(OC)cc2F)csc1N`: the concentration for a half-maximal effect (EC50) in experiment [2] amounted to 10 nM. Moreover, 4000 nM corresponded to half-maximal inhibition in experiment [4] (IC50).

A word on the EC50: it is the concentration that produces a half-maximal response. The IC50 is the concentration needed to halve the response being measured.
